In ChEMBL document CHEMBL4138196, “Discovery and structure-activity relationship of novel 4-hydroxy-thiazolidine-2-thione derivatives as tumor cell specific pyruvate kinase M2 activators” (Eur J Med Chem, 2018):

What was measured:
HCT-116 [1] = assay: Cell cycle arrest in human HCT116 cells assessed as accumulation at G1 phase at 2.5 uM after 8 to 12 hrs by propidium iodide staining-based flow cytometric method (reference value: 40%); assay type: functional
Outline: (§1)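 HCT116 cells were exposed to DMSO or compound at 1.25, 2.5 or 5 μM; exposure is given as 8 h in the text and 12 h in the methods. Cells were harvested, washed twice in PBS and fixed in ice-cold ethanol at -4°C overnight. They were stained with propidium iodide (50 μg/mL) containing 0.1% RNase for 15 min in the dark at room temperature. Phase distribution was read by flow cytometry.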

PC-3 = assay: Antiproliferative activity against human PC3 cells after 48 hrs by MTS assay; assay type: functional, cell-based; conditions: PC-3, 48 h
Outline: (§2)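 Cells grown in RPMI 1640 with 9% FBS at 37°C, 5% CO2. 3000-10000 cells/well were left to attach 12 h, then given compound at five concentrations, or DMSO as vehicle control, for 48 h. MTS was added for 3 h at 37°C and absorbance read at 490 nm. IC50 (50% growth inhibition) was taken from triplicate dose-response curves.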

HCT-116 [2] = assay: Antiproliferative activity against human HCT116 cells after 48 hrs by MTS assay; assay type: functional, cell-based; conditions: HCT-116, 48 h; outline: as §2
HCT-116 [3] = assay: Cell cycle arrest in human HCT116 cells assessed as accumulation at G2/M phase at 2.5 uM after 8 to 12 hrs by propidium iodide staining-based flow cytometric method (reference value: 21.28%); assay type: functional; outline: as §1
NCI-H1299 = assay: Antiproliferative activity against human H1299 cells after 48 hrs by MTS assay; assay type: functional, cell-based; conditions: NCI-H1299, 48 h; outline: as §2
HeLa = assay: Antiproliferative activity against human HeLa cells after 48 hrs by MTS assay; assay type: functional, cell-based; outline: as §2
HCT-116 [4] = assay: Cell cycle arrest in human HCT116 cells assessed as accumulation at S phase at 5 uM after 8 to 12 hrs by propidium iodide staining-based flow cytometric method (reference value: 43.38%); assay type: functional; outline: as §1
HCT-116 [5] = assay: Cell cycle arrest in human HCT116 cells assessed as accumulation at G2/M phase at 1.25 uM after 8 to 12 hrs by propidium iodide staining-based flow cytometric method (reference value: 21.28%); assay type: functional; outline: as §1
HCT-116 [6] = assay: Cell cycle arrest in human HCT116 cells assessed as accumulation at G1 phase at 5 uM after 8 to 12 hrs by propidium iodide staining-based flow cytometric method (reference value: 40%); assay type: functional; outline: as §1
Pyruvate kinase PKM = Pyruvate kinase PKM (Homo sapiens, UniProt P14618); assay: Activation of N-terminal His -tagged human PKM2 expressed in Escherichia coli BL21 using PEP as substrate measured at 30 secs intervals for between 3 and 6 mins by fluorescent pyruvate kinase-lactate dehydrogenase coupled assay
Sequence of Pyruvate kinase PKM (P14618 whole entry): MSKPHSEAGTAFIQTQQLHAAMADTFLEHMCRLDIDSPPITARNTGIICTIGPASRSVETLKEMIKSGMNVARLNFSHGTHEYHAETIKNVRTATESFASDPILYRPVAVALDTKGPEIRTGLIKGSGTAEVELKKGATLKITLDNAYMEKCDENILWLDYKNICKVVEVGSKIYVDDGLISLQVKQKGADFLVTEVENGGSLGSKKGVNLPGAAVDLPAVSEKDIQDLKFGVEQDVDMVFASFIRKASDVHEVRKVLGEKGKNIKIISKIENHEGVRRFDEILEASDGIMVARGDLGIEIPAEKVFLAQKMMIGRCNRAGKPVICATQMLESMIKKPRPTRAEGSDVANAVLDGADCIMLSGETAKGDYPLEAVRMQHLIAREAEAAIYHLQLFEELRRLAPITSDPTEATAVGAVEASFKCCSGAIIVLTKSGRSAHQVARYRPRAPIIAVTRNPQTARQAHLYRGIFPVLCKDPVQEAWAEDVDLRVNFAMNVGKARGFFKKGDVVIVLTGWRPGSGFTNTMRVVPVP

HCT-116 [7] = assay: Cell cycle arrest in human HCT116 cells assessed as accumulation at G2/M phase after 8 to 12 hrs by propidium iodide staining-based flow cytometric method; assay type: functional; outline: as §1
HCT-116 [8] = assay: Cell cycle arrest in human HCT116 cells assessed as accumulation at S phase at 1.25 uM after 8 to 12 hrs by propidium iodide staining-based flow cytometric method (reference value: 43.38%); assay type: functional; outline: as §1
HCT-116 [9] = assay: Cell cycle arrest in human HCT116 cells assessed as accumulation at G1 phase at 1.25 uM after 8 to 12 hrs by propidium iodide staining-based flow cytometric method (reference value: 40%); assay type: functional; outline: as §1
HCT-116 [10] = assay: Cell cycle arrest in human HCT116 cells assessed as accumulation at G2/M phase at 5 uM after 8 to 12 hrs by propidium iodide staining-based flow cytometric method (reference value: 21.28%); assay type: functional; outline: as §1
HCT-116 [11] = assay: Cell cycle arrest in human HCT116 cells assessed as accumulation at S phase at 2.5 uM after 8 to 12 hrs by propidium iodide staining-based flow cytometric method (reference value: 43.38%); assay type: functional; outline: as §1
[12] = Antiproliferative activity against HELF after 48 hrs by MTS assay; set-up: species or system Homo sapiens; outline: as §2

- IC50 (PC-3): 660 nM
- IC50 (HCT-116 [2]): 810 nM
- IC50 (NCI-H1299): 690 nM
- IC50 (HeLa): 460 nM
- AC50 (Pyruvate kinase PKM): 3140 nM
SMILES: O=S(=O)(Nc1ccc(C2(O)CSC(=S)N2Cc2cccnc2)cc1)c1ccc2c(c1)OCCO2 (stereo unspecified)
- Activity (HCT-116 [1]): 17.35%
- Activity (HCT-116 [3]): 56.76%
- Activity (HCT-116 [4]): 27.65%
- Activity (HCT-116 [5]): 48.86%
- Activity (HCT-116 [6]): 11.58%
- Activity (HCT-116 [7]): Dose-dependent effect
- Activity (HCT-116 [8]): 30.52%
- Activity (HCT-116 [9]): 20.37%
- Activity (HCT-116 [10]): 63.21%
- Activity (HCT-116 [11]): 23.99%
- IC50 [12]: 11800 nM
